The results in this text go back to ChEMBL document CHEMBL1141585, “5,5,6-Fused tricycles bearing imidazole and pyrazole 6-methylidene penems as broad-spectrum inhibitors of beta-lactamases” (Bioorg Med Chem, 2008).

Active and inactive are the calls of the source. The calls are words filed in the database; no cut-off is given here.

Assay [1] is described as follows: Inhibition of TEM1 beta-lactamase. The procedure, abridged:
(§1)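 Spectrophotometric β-lactamase inhibition assay (Bush method) with nitrocefin as substrate. Tazobactam standard included in each experiment. IC₅₀ derived by curve fitting.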

Assay [2] has as its system Escherichia coli. In words: Antimicrobial activity against Escherichia coli GC 2905 expressing P99 beta-lactamase after 18 to 24 hrs by broth microdilution method. It counts as functional. The essentials: (§2)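 CLSI broth microdilution in Mueller–Hinton II broth. Serial dilutions of piperacillin alone or piperacillin plus inhibitor; inoculum 10⁵ CFU/ml. Piperacillin + tazobactam run as comparator. MIC read as endpoint.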
On the technique in general: Dilution methods test growth across graded concentrations, often in twofold steps.

Assay [3] relates to Escherichia coli. In words: Antimicrobial activity against Escherichia coli GC 2906 expressing Imi1 beta-lactamase after 18 to 24 hrs by broth microdilution method. Type of assay: functional. The essentials: as §2
Assay [4] concerns Escherichia coli. In words: Antimicrobial activity against Escherichia coli GC 2804 expressing imp beta-lactamase after 18 to 24 hrs by broth microdilution method. Type of assay: functional. The procedure, abridged: as §2
The test system of assay [5] is Escherichia coli. Nature of the assay: Antimicrobial activity against Escherichia coli GC 2805 expressing CcrA beta-lactamase after 18 to 24 hrs by broth microdilution method. It counts as functional. The procedure, abridged:
as §2

Assay [6] has as its system Escherichia coli. Nature of the assay: Antimicrobial activity against Escherichia coli GC 2253 expressing IRT2 beta-lactamase after 18 to 24 hrs by broth microdilution method. Type of assay: functional. The procedure, abridged: as §2
The test system of assay [7] is Enterobacter cloacae. In words: Antimicrobial activity against Enterobacter cloacae GC 1477 expressing AmpC beta-lactamase after 18 to 24 hrs by broth microdilution method. It counts as functional. The essentials:
as §2

Assay [8] deals with Enterobacter cloacae. In words: Antimicrobial activity against Enterobacter cloacae GC 4142 expressing AmpC beta-lactamase after 18 to 24 hrs by broth microdilution method. Type of assay: functional. The procedure, abridged: as §2
The test system of assay [9] is Enterobacter cloacae. In words: Antimicrobial activity against Enterobacter cloacae GC 6991 expressing AmpC beta-lactamase after 18 to 24 hrs by broth microdilution method. Type of assay: functional. The procedure, abridged: as §2
Assay [10] relates to Enterobacter cloacae. Nature of the assay: Antimicrobial activity against Enterobacter cloacae GC 1475 expressing P99 beta-lactamase after 18 to 24 hrs by broth microdilution method. Type of assay: functional. The essentials: as §2
In assay [11] the test system is Serratia marcescens. In words: Antimicrobial activity against Serratia marcescens GC 1781 expressing Sme1 and AmpC beta-lactamase after 18 to 24 hrs by broth microdilution method. It counts as functional. The procedure, abridged: as §2
For another assay, the system named is Pseudomonas aeruginosa. In words: Antimicrobial activity against Pseudomonas aeruginosa GC 1764 expressing AmpC beta-lactamase after 18 to 24 hrs by broth microdilution method. Type of assay: functional. The essentials:
as §2

Assay [12] has as its system Stenotrophomonas maltophilia. Nature of the assay: Antimicrobial activity against Stenotrophomonas maltophilia GC 1721 expressing L1 beta-lactamase after 18 to 24 hrs by broth microdilution method. Type of assay: functional. The essentials: as §2
Assay [13] in a line: Inhibition of Imi1 beta lactamase.
The nature of assay [14]: Inhibition of AmpC beta-lactamase. The essentials:
as §1

The subject of assay [15] is Escherichia coli. In words: Antimicrobial activity against Escherichia coli GC 2844 after 18 to 24 hrs by broth microdilution method. It counts as functional. The procedure, abridged:
as §2

For assay [16], the system named is Escherichia coli. In words: Antimicrobial activity against Escherichia coli GC 2847 expressing TEM1 beta-lactamase after 18 to 24 hrs by broth microdilution method. It counts as functional. The essentials:
as §2

Assay [17] deals with Escherichia coli. Nature of the assay: Antimicrobial activity against Escherichia coli GC 2920 expressing IRT2 beta-lactamase after 18 to 24 hrs by broth microdilution method. It counts as functional. The essentials: as §2
The subject of assay [18] is Escherichia coli. In words: Antimicrobial activity against Escherichia coli GC 2883 expressing OXA10 and PSE2 beta-lactamase after 18 to 24 hrs by broth microdilution method. Type of assay: functional. The procedure, abridged: as §2
In assay [19] the test system is Escherichia coli. Nature of the assay: Antimicrobial activity against Escherichia coli GC 2894 expressing AmpC beta-lactamase after 18 to 24 hrs by broth microdilution method. It counts as functional. The essentials: as §2
The test system of assay [20] is Serratia marcescens. In words: Antimicrobial activity against Serratia marcescens GC 4132 expressing AmpC beta-lactamase after 18 to 24 hrs by broth microdilution method. Type of assay: functional. The procedure, abridged:
as §2

Assay [21] has as its system Escherichia coli. Nature of the assay: Antimicrobial activity against Escherichia coli GC 2203 after 18 to 24 hrs by broth microdilution method. It counts as functional. The procedure, abridged: as §2
A further assay concerns Staphylococcus aureus. In words: Antimicrobial activity against Staphylococcus aureus GC 2216 after 18 to 24 hrs by broth microdilution method. Type of assay: functional. The essentials:
as §2

Assay [22] has as its system Escherichia coli. In words: Antibacterial efficacy against Escherichia coli LSU 80-8 infected ip dosed CD1 mouse model. Type of assay: functional. The essentials: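 Female CD-1 mice, five per dose level, five dose levels per compound. Lethal intraperitoneal challenge (10–100 LD₅₀), then intravenous piperacillin alone or piperacillin plus inhibitor at a 4:1 (Pip:Inhibitor) ratio. Survival read at 7 days; ratios from three separate tests pooled; ED₅₀ by probit analysis.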

A word on the IC50: it is the point on the concentration scale where inhibition reaches its midpoint. A higher IC50 goes with lower potency. The MIC is the lowest concentration found to suppress growth. A higher MIC goes with weaker potency. What is called ED50 is the dose that gives a 50% effect, or the effect in half of the subjects. Higher therefore signals weaker potency. As to `O=C([O-])C1=CS[C@@H]2/C(=C\c3cn4c5c(sc4n3)CCCC5)C(=O)N12.[Na+]`, the values for the IC50 in assay [1], in assay [13] and in assay [14] were 1.9 nM, 33 nM and 0.62 nM, respectively. Further, the MIC in the assay with Escherichia coli [2] is 4 µg/mL; in the assay with Escherichia coli [3], 2 µg/mL; in the assay with Escherichia coli [4] it was under 0.06 µg/mL; against Escherichia coli [5] it was over 64 µg/mL; with Escherichia coli [6], 16 µg/mL; against Enterobacter cloacae [7], 32 µg/mL. The MIC with Enterobacter cloacae [8] is 8 µg/mL; in the assay with Enterobacter cloacae [9], 16 µg/mL; against Enterobacter cloacae [10] it was 8 µg/mL; against Serratia marcescens [11], 1 µg/mL; with Pseudomonas aeruginosa it was 2 µg/mL; in [12] it was over 64 µg/mL. The MIC is 2 µg/mL in the assay on Escherichia coli [15]; 8 µg/mL against Escherichia coli [16]; 2 µg/mL in the assay with Escherichia coli [17]; 2 µg/mL in the assay on Escherichia coli [18]; 4 µg/mL in the assay on Escherichia coli [19]; 2 µg/mL in the assay with Serratia marcescens [20]. In addition, the results for the MIC against Escherichia coli [21] and in the assay with Staphylococcus aureus were 2 µg/mL and under 0.06 µg/mL, respectively. The same molecule gave an ED50 in the assay with Escherichia coli [22] of 23.3 mg/kg.
On to `C[C@]1(Cn2ccnn2)[C@H](C(=O)[O-])N2C(=O)C[C@H]2S1(=O)=O.[Na+]` [TAZOBACTAM SODIUM], for which the half-maximal inhibitory concentration (IC50) worked out at 100 nM in assay [1] and 84000 nM in assay [14]. Further, the minimal inhibitory concentration (MIC) against Escherichia coli [2] was 64 µg/mL; in the assay on Escherichia coli [3], 2 µg/mL; with Escherichia coli [4], under 0.06 µg/mL; in the assay with Escherichia coli [5] it was over 64 µg/mL; with Escherichia coli [6], 2 µg/mL; against Enterobacter cloacae [7], over 64 µg/mL. Besides, the MIC against Enterobacter cloacae [8] was 64 µg/mL; against Enterobacter cloacae [9], over 64 µg/mL; in the assay with Enterobacter cloacae [10], 64 µg/mL; against Serratia marcescens [11], 0.5 µg/mL; against Pseudomonas aeruginosa it was over 64 µg/mL; in [12], over 64 µg/mL. Also, the MIC stood at 2 µg/mL in the assay with Escherichia coli [15]; 2 µg/mL against Escherichia coli [16]; 4 µg/mL in the assay with Escherichia coli [17]; 1 µg/mL in the assay on Escherichia coli [18]; 32 µg/mL with Escherichia coli [19]; 64 µg/mL in the assay on Serratia marcescens [20]. Besides, the MIC in the assay with Escherichia coli [21] was 1 µg/mL; against Staphylococcus aureus, 0.5 µg/mL. Further, the outcome in assay [13] was inactive. Moreover, in the assay on Escherichia coli [22], the ED50 turned out to be 20 mg/kg.
